Laboratory results reported in ChEMBL document CHEMBL1146375, “Synthetic studies on novel benzimidazolopeptides with antimicrobial, cytotoxic and anthelmintic potential” (2007).
≈ marks a conversion by molar mass, not a printed value.

Experiments:
Bacillus subtilis [1] = experiment: Antibacterial activity against Bacillus subtilis NCIM 2063 after 18 hrs by disc diffusion method; format: functional
Procedure, shortened: (§1)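 Modified Kirby-Bauer disc diffusion. Plates inoculated with spore suspension (about 6 × 10⁴ spores mL^-1). Sterile 6 mm paper discs carried test samples at 10 mg mL^-1; ciprofloxacin disc as reference, DMF disc as negative control. Plates held 18 h at 37 °C. Inhibition zone diameters (mm) averaged over triplicate sets.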

Staphylococcus aureus [2] = experiment: Antibacterial activity against Staphylococcus aureus NCIM 2079 after 18 hrs by disc diffusion method; format: functional; procedure, shortened: as §1
Pseudomonas aeruginosa [3] = experiment: Antibacterial activity against Pseudomonas aeruginosa NCIM 2034 after 18 hrs by disc diffusion method; format: functional; procedure, shortened: as §1
Escherichia coli [4] = experiment: Antibacterial activity against Escherichia coli NCIM 2065 after 18 hrs by disc diffusion method; format: functional; procedure, shortened: as §1
Candida albicans [5] = experiment: Antifungal activity against Candida albicans MUCC 29 after 48 hrs by disc diffusion method; format: functional
Procedure, shortened: (§2)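 Agar well diffusion on plates inoculated with spore suspension in normal saline from cultures on Sabouraud's broth. Wells punched and loaded with test samples or griseofulvin at 10 mg mL^-1, with DMSO as negative control. Incubated 48 h at 37 °C.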

Microsporum audouinii [6] = experiment: Antifungal activity against Microsporum audouinii MUCC 545 after 48 hrs by disc diffusion method; format: functional; procedure, shortened: as §2
Trichophyton benhamiae [7] = experiment: Antifungal activity against Trichophyton mentagrophytes MUCC 665 after 48 hrs by disc diffusion method; format: functional, Arthroderma benhamiae; procedure, shortened: as §2
Aspergillus niger = experiment: Antifungal activity against Aspergillus niger MUCC 177 after 48 hrs by disc diffusion method; format: functional; procedure, shortened: as §2
Bacillus subtilis [8] = experiment: Antibacterial activity against Bacillus subtilis NCIM 2063 after 18 hrs by tube dilution method; format: functional; settings: NCIM 2063, 18 h
Procedure, shortened: (§3)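 Tube dilution MIC. Stock diluted in sterile broth to seven concentrations from 200 to 3.1 […]. Each tube inoculated with one loopful of test bacterium and incubated 18 h at 37 °C. MIC read from presence or absence of growth.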

Staphylococcus aureus [9] = experiment: Antibacterial activity against Staphylococcus aureus NCIM 2079 after 18 hrs by tube dilution method; format: functional; settings: NCIM 2079, 18 h; procedure, shortened: as §3
Pseudomonas aeruginosa [10] = experiment: Antibacterial activity against Pseudomonas aeruginosa NCIM 2034 after 18 hrs by tube dilution method; format: functional; settings: NCIM 2034, 18 h; procedure, shortened: as §3
Escherichia coli [11] = experiment: Antibacterial activity against Escherichia coli NCIM 2065 after 18 hrs by tube dilution method; format: functional; settings: NCIM 2065, 18 h
Candida albicans [12] = experiment: Antifungal activity against Candida albicans MUCC 29 after 48 hrs by tube dilution method; format: functional
Procedure, shortened: (§4)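 Tube dilution MIC as for bacteria (seven concentrations, 200–3.1 […]), with DMSO in place of DMF. Tubes inoculated with fungal culture and incubated 48 h at 37 °C. MIC read from presence or absence of growth.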

Microsporum audouinii [13] = experiment: Antifungal activity against Microsporum audouinii MUCC 545 after 48 hrs by tube dilution method; format: functional; procedure, shortened: as §4
Trichophyton benhamiae [14] = experiment: Antifungal activity against Trichophyton mentagrophytes MUCC 665 after 48 hrs by tube dilution method; format: functional, Arthroderma benhamiae; procedure, shortened: as §4
Eudrilus [15] = experiment: Anthelmintic activity against Eudrilus sp. assessed as mean paralyzing time; format: functional
Procedure, shortened: (§5)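 Earthworms exposed to test suspensions at 2 mg mL^-1 (0.2% w/v), made by triturating compound with Tween 80 (0.5%) and distilled water, then mechanically stirred 30 min. Mebendazole suspension prepared alike as reference. Paralysis and death times recorded; death confirmed by no movement in 50 °C water. Means from triplicate sets.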

Eudrilus [16] = experiment: Anthelmintic activity against Eudrilus sp. assessed as mean death time; format: functional
Procedure, shortened: (§6)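 Earthworms exposed to test suspensions at 2 mg mL−1, prepared by triturating compound with Tween 80 (0.5%) and distilled water, stirring 30 min, then diluting to 0.2% w/v. Mebendazole suspension was made the same way. Death was confirmed by moving worms into 50 °C warm water and looking for movement. Mean death time (min) taken from triplicate sets.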

[17] = Anthelmintic activity against Megascoplex konkanensis ICARBC 211 assessed as mean paralyzing time; format: functional; procedure, shortened: as §5
[18] = Anthelmintic activity against Megascoplex konkanensis ICARBC 211 assessed as mean death time; format: functional; procedure, shortened: as §5
Pontoscolex corethrurus [19] = experiment: Anthelmintic activity against Pontoscolex corethrurus ICARBC 408 assessed as mean paralyzing time; format: functional; procedure, shortened: as §5
Pontoscolex corethrurus [20] = experiment: Anthelmintic activity against Pontoscolex corethrurus ICARBC 408 assessed as mean death time; format: functional; procedure, shortened: as §6

Row | Compound | inhibition zone (IZ) (Bacillus subtilis [1]) | inhibition zone (IZ) (Staphylococcus aureus [2]) | inhibition zone (IZ) (Pseudomonas aeruginosa [3]) | inhibition zone (IZ) (Escherichia coli [4]) | inhibition zone (IZ) (Candida albicans [5]) | inhibition zone (IZ) (Microsporum audouinii [6]) | inhibition zone (IZ) (Trichophyton benhamiae [7]) | inhibition zone (IZ) (Aspergillus niger) | MIC (Bacillus subtilis [8]) | MIC (Staphylococcus aureus [9]) | MIC (Pseudomonas aeruginosa [10]) | MIC (Escherichia coli [11]) | MIC (Candida albicans [12]) | MIC (Microsporum audouinii [13]) | MIC (Trichophyton benhamiae [14]) | Time (Eudrilus [15]) | Time (Eudrilus [16]) | TIME [17] | TIME [18] | Time (Pontoscolex corethrurus [19]) | also measured
1 | COC(=O)CNC(=O)[C@H](CC(C)C)NC(=O)c1ccc(-c2nc3cc(C)c(C)cc3[nH]2)cc1 | 10 mm | 9 mm | 20 mm | 14 mm | 18 mm | 10 mm | 12 mm | 16 mm | 6 mg/L (≈ 13.3 µM) | 12.5 mg/L (≈ 27.7 µM) | 6 mg/L (≈ 13.3 µM) | 12.5 mg/L (≈ 27.7 µM) | 6 mg/L (≈ 13.3 µM) | 25 mg/L (≈ 55.5 µM) | 6 mg/L (≈ 13.3 µM) | 29.73 min | 42.54 min | 0.472 h | 0.69 h | 37.17 min | Time (Pontoscolex corethrurus [20]): 49.4 min
2 | COC(=O)[C@H](Cc1c[nH]c2ccccc12)NC(=O)c1cc(I)c(-c2nc3cc(C)c(C)cc3[nH]2)c(I)c1 | 16 mm | 12 mm | 25 mm | 19 mm | 18 mm | 9 mm | 12 mm | 19 mm | 6 mg/L (≈ 8.35 µM) | 12.5 mg/L (≈ 17.4 µM) | 6 mg/L (≈ 8.35 µM) | 12.5 mg/L (≈ 17.4 µM) | 6 mg/L (≈ 8.35 µM) | 12.5 mg/L (≈ 17.4 µM) | 6 mg/L (≈ 8.35 µM) | 13.5 min | 24.02 min | 0.217 h | 0.371 h | 17.1 min | Time (Pontoscolex corethrurus [20]): 29.29 min
3 | O=C(O)CNC(=O)CNC(=O)c1cc(-c2nc3ccc([N+](=O)[O-])cc3[nH]2)ccc1O | 9 mm | 9 mm | 22 mm | 16 mm | 18 mm | 13 mm | 16 mm | 17 mm | 25 mg/L (≈ 60.5 µM) | 12.5 mg/L (≈ 30.2 µM) | 6 mg/L (≈ 14.5 µM) | 12.5 mg/L (≈ 30.2 µM) | 6 mg/L (≈ 14.5 µM) | 6 mg/L (≈ 14.5 µM) | 6 mg/L (≈ 14.5 µM) | 25.5 min | 36.7 min | 0.451 h | 0.601 h | 31.18 min | Time (Pontoscolex corethrurus [20]): 42.26 min
4 | Cc1cc2nc(-c3ccc(O)c(C(=O)N[C@@H](C)C(=O)N[C@H](C(=O)N[C@@H](C)C(=O)O)C(C)C)c3)[nH]c2cc1C | 14 mm | 11 mm | 21 mm | 17 mm | 19 mm | 11 mm | 15 mm | 17 mm | 6 mg/L (≈ 11.5 µM) | 25 mg/L (≈ 47.7 µM) | 6 mg/L (≈ 11.5 µM) | 25 mg/L (≈ 47.7 µM) | 6 mg/L (≈ 11.5 µM) | 6 mg/L (≈ 11.5 µM) | 6 mg/L (≈ 11.5 µM) | 25.18 min | 36.14 min | 0.42 h | 0.57 h | 29.65 min | Time (Pontoscolex corethrurus [20]): 41.6 min
5 | COC(=O)[C@H](Cc1ccc(O)cc1)NC(=O)[C@H](Cc1cnc[nH]1)NC(=O)c1ccc(-c2nc3cc(C)c(C)cc3[nH]2)cc1 | 14 mm | 10 mm | 19 mm | 15 mm | 16 mm | 8 mm | 13 mm | 16 mm | 6 mg/L (≈ 10.3 µM) | 12.5 mg/L (≈ 21.5 µM) | 12.5 mg/L (≈ 21.5 µM) | 25 mg/L (≈ 43.1 µM) | 12.5 mg/L (≈ 21.5 µM) | 25 mg/L (≈ 43.1 µM) | 6 mg/L (≈ 10.3 µM) | 13.49 min | 23.98 min | 0.228 h | 0.377 h | 17.55 min | Time (Pontoscolex corethrurus [20]): 29.18 min
6 | COC(=O)[C@H](C)NC(=O)[C@@H]1CCCN1C(=O)c1cc(-c2nc3ccc([N+](=O)[O-])cc3[nH]2)ccc1O | 13 mm | 9 mm | 28 mm | 18 mm | 22 mm | 12 mm | 17 mm | 16 mm | 12.5 mg/L (≈ 26 µM) | 25 mg/L (≈ 51.9 µM) | 6 mg/L (≈ 12.5 µM) | 12.5 mg/L (≈ 26 µM) | 6 mg/L (≈ 12.5 µM) | 6 mg/L (≈ 12.5 µM) | 6 mg/L (≈ 12.5 µM) | 27.23 min | 35.82 min | 0.438 h | 0.587 h | 31.98 min | Time (Pontoscolex corethrurus [20]): 43.76 min
7 | Cc1cc2nc(-c3ccc(C(=O)N[C@@H](CCCNC(=N)N[N+](=O)[O-])C(=O)O)cc3)[nH]c2cc1C | 15 mm | 11 mm | 25 mm | 19 mm | 17 mm | 10 mm | 14 mm | 16 mm | 12.5 mg/L (≈ 26.7 µM) | 25 mg/L (≈ 53.5 µM) | 6 mg/L (≈ 12.8 µM) | 12.5 mg/L (≈ 26.7 µM) | 12.5 mg/L (≈ 26.7 µM) | 12.5 mg/L (≈ 26.7 µM) | 12.5 mg/L (≈ 26.7 µM) | 18.38 min | 38.12 min | 0.302 h | 0.438 h | 21.51 min | Time (Pontoscolex corethrurus [20]): 34.96 min
